Data taken from ChEMBL document CHEMBL4229410, “Facile construction of fused benzimidazole-isoquinolinones that induce cell-cycle arrest and apoptosis in colorectal cancer cells” (Bioorg Med Chem, 2018).
The source made the active and inactive calls.

Assays:
[1] = molecular target: High affinity nerve growth factor receptor (Homo sapiens, UniProt P04629); assay: Inhibition of human TRKA (G475 to G790 residues) expressed in mammalian expression system assessed as residual activity at 5 uM by KINOMEscan assay relative to control
HT-29 [2] = assay: Inhibition of PI3K/AKT signaling pathway in human HT-29 cells assessed as reduction in mTOR phosphorylation up to 75 uM after 48 hrs by Western blot analysis; format: cell-based
[3] = molecular target: Bone morphogenetic protein receptor type-2 (Homo sapiens, UniProt Q13873); assay: Binding affinity to human BMPR2 (R179 to Q526 residues) expressed in mammalian expression system by KINOMEscan assay
Sequence of Bone morphogenetic protein receptor type-2 (Q13873 whole entry, the tested form may be a part): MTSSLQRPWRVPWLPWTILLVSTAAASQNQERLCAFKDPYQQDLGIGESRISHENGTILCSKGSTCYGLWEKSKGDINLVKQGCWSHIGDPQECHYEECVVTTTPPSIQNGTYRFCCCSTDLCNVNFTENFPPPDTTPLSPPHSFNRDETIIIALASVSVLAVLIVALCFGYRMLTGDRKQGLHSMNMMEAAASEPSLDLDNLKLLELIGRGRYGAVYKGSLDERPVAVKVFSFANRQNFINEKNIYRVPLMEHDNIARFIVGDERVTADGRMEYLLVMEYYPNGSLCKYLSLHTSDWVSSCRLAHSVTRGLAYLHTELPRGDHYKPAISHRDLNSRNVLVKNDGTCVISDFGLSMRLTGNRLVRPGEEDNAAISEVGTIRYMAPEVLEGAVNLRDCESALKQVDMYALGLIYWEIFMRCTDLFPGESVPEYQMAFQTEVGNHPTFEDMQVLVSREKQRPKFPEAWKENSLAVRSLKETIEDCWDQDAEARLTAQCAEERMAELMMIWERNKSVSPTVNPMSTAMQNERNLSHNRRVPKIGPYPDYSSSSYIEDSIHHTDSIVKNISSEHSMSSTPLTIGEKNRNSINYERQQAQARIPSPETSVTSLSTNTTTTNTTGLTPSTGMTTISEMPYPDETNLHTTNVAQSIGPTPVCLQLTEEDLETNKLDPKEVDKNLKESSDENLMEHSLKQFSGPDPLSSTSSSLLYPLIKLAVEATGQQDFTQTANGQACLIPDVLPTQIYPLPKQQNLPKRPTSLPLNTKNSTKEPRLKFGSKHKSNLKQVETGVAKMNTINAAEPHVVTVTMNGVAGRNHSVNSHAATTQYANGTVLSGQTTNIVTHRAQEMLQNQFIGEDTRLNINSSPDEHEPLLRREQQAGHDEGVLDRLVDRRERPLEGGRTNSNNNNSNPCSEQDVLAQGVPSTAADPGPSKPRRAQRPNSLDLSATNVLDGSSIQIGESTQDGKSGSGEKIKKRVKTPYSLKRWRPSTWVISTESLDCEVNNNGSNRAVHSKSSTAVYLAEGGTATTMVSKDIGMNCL

[4] = molecular target: Serine/threonine-protein kinase PAK 4 (Homo sapiens, UniProt O96013); assay: Binding affinity to partial length human PAK4 (Q144 to R438 residues) expressed in bacterial expression system by KINOMEscan assay
[5] = molecular target: Serine/threonine-protein kinase PAK 2 (Homo sapiens, UniProt Q13177); assay: Inhibition of partial length human PAK2 (P151 to R525 residues) expressed in bacterial expression system assessed as residual activity at 5 uM by KINOMEscan assay relative to control
[6] = molecular target: Atypical kinase COQ8A, mitochondrial (Homo sapiens, UniProt Q8NI60); assay: Inhibition of […] human ADCK3 (M280 to Q647 residues) expressed in bacterial expression system assessed as residual activity at 5 uM by KINOMEscan assay relative to control
[7] = molecular target: T1, Mitogen-activated protein kinase 14 (Homo sapiens, UniProt Q16539); assay: Binding affinity to full length human p38alpha (M1 to S360 residues) expressed in bacterial expression system by KINOMEscan assay
T1 sequence (Q16539 whole entry, the tested form may be a part): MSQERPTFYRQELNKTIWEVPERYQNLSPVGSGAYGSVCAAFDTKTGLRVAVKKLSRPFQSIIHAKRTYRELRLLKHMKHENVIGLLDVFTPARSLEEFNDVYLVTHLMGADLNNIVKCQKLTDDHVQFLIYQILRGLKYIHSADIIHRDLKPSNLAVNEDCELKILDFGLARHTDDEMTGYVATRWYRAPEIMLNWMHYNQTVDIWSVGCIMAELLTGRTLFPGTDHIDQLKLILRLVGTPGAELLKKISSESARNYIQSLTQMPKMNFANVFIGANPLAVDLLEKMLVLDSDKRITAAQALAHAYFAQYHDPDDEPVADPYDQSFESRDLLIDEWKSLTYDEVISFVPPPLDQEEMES

HT-29 [8] = assay: Cell cycle arrest in human HT-29 cells assessed as increase in accumulation at G2/M-phase after 48 hrs by propidium iodide staining based flow cytometry; format: functional
[9] = molecular target: Cyclin-dependent kinase 16 (Homo sapiens, UniProt Q00536); assay: Binding affinity to human PCTK1 (G160 to A474 residues) expressed in mammalian expression system by KINOMEscan assay
Sequence of Cyclin-dependent kinase 16 (Q00536 whole entry, the tested form may be a part): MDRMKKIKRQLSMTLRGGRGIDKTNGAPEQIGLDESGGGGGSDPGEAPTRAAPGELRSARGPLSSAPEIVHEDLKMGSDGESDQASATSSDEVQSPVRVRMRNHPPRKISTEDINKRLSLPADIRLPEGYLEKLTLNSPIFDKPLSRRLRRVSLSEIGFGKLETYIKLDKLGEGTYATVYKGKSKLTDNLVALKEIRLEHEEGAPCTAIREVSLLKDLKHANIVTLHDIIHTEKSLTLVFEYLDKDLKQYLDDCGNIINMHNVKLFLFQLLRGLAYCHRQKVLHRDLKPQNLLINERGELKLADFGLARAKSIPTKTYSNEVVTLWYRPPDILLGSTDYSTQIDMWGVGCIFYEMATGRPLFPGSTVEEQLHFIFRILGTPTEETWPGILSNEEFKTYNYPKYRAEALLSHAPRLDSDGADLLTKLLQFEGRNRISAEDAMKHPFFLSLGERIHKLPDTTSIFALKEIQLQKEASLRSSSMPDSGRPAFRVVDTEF

SW-620 [10] = assay: Cell cycle arrest in human SW620 cells assessed as accumulation at G1-phase at 50 uM after 48 hrs by propidium iodide staining based flow cytometry (reference value: 40.56%); format: functional
[11] = molecular target: Serine/threonine-protein kinase 32C (Homo sapiens, UniProt Q86UX6); assay: Binding affinity to human YANK3 (M68 to G486 residues) expressed in bacterial expression system by KINOMEscan assay
Sequence of Serine/threonine-protein kinase 32C (Q86UX6 whole entry, the tested form may be a part): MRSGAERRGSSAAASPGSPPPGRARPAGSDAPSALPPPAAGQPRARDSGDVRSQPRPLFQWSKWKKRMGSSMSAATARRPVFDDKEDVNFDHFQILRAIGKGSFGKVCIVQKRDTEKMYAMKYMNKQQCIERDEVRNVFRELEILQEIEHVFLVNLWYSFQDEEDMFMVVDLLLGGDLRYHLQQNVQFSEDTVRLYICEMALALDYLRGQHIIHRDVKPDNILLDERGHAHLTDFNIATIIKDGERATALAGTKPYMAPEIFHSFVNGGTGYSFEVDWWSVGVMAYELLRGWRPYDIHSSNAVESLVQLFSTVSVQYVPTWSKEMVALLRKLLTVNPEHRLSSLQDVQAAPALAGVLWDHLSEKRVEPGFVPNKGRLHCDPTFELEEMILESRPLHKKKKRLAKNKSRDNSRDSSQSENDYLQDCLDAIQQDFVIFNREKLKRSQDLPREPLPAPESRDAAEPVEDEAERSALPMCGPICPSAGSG

Insulin receptor = Insulin receptor (Homo sapiens, UniProt P06213); assay: Binding affinity to human INSR (P997 to E1318 residues) expressed in mammalian expression system by KINOMEscan assay
[12] = molecular target: T1, Mitogen-activated protein kinase 14; assay: Inhibition of full length human p38alpha (M1 to S360 residues) expressed in bacterial expression system assessed as residual activity at 5 uM by KINOMEscan assay relative to control
[13] = molecular target: Tyrosine-protein kinase BTK (Homo sapiens, UniProt Q06187); assay: Binding affinity to full length human BTK (M1 to S659 residues) expressed in mammalian expression system by KINOMEscan assay
Sequence of Tyrosine-protein kinase BTK (Q06187 whole entry, the tested form may be a part): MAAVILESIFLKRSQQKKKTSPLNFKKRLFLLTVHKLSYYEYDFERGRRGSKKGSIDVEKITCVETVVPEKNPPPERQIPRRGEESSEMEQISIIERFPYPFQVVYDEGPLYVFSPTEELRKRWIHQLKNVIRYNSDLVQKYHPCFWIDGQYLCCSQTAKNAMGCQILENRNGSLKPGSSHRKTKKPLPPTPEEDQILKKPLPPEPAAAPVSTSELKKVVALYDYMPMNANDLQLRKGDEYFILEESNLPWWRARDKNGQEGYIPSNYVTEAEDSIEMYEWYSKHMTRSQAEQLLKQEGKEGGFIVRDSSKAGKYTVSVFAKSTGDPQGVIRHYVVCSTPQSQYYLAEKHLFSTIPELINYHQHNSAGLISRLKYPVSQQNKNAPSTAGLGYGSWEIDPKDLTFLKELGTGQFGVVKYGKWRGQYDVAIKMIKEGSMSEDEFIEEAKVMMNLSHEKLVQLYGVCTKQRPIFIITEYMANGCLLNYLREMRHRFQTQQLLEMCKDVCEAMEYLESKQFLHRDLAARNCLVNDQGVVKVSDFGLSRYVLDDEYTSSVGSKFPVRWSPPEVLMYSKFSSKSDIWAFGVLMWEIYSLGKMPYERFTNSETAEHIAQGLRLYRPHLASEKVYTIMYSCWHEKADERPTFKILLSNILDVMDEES

[14] = molecular target: Mitogen-activated protein kinase 10 (Homo sapiens, UniProt P53779); assay: Binding affinity to human JNK3 (V28 to Q422 residues) expressed in mammalian expression system by KINOMEscan assay
[15] = molecular target: Mitogen-activated protein kinase 9 (Homo sapiens, UniProt P45984); assay: Inhibition of full length human JNK2 (M1 to Q382 residues) expressed in mammalian expression system assessed as residual activity at 5 uM by KINOMEscan assay relative to control
Sequence of Mitogen-activated protein kinase 9 (P45984 whole entry, looked up, the tested form may be a part): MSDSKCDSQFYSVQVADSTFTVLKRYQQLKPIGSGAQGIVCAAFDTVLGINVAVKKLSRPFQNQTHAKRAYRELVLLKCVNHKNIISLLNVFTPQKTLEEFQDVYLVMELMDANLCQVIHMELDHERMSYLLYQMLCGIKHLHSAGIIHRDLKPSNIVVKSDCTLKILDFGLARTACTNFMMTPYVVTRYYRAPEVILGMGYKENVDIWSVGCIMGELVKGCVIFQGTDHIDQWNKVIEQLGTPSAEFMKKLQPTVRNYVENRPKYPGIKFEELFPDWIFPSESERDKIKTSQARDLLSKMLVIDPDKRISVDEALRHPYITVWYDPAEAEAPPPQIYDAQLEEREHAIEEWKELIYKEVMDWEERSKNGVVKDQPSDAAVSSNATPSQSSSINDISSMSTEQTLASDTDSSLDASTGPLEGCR

[16] = molecular target: Fibroblast growth factor receptor 2 (Homo sapiens, UniProt P21802); assay: Binding affinity to partial length human FGFR2 (D457 to E769 residues) expressed in bacterial expression system by KINOMEscan assay
Sequence of Fibroblast growth factor receptor 2 (P21802 whole entry, the tested form may be a part): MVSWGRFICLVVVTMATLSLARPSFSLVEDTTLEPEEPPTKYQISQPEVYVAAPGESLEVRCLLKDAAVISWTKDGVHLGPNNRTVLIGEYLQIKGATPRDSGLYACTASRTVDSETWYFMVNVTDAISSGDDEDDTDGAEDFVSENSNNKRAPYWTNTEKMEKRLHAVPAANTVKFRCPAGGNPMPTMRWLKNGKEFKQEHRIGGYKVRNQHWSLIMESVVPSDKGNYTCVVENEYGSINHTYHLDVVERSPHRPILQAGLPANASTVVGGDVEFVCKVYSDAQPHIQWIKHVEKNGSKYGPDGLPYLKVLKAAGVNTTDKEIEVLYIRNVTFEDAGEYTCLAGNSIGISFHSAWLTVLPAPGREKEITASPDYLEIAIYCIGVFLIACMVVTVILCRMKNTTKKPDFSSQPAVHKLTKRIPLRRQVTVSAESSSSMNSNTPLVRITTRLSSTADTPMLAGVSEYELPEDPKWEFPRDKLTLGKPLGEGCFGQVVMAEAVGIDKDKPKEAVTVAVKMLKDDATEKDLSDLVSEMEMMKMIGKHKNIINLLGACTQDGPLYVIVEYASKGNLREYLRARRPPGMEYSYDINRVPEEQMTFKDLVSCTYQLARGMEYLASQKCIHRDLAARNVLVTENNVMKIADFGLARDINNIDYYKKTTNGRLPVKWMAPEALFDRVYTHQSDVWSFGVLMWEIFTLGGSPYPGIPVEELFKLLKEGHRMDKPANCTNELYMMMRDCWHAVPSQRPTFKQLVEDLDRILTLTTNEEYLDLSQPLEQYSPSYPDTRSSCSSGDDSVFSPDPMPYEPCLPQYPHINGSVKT

Homo sapiens = organism: Homo sapiens; assay: Inhibition of PI3K/AKT signaling pathway in human SW620 cells assessed as reduction in mTOR phosphorylation up to 75 uM after 48 hrs by Western blot analysis; format: cell-based
[17] = molecular target: Serine/threonine-protein kinase ULK2 (Homo sapiens) (UniProt Q8IYT8); assay: Inhibition of human ULK2 (M1 to S301 residues) expressed in mammalian expression system assessed as residual activity at 5 uM by KINOMEscan assay relative to control
SW-620 [18] = assay: Inhibition of colony formation in human SW620 cells assessed as reduction in number of colonies at 25 to 75 uM treated for 48 hrs followed by compound washout and measured after 14 hrs by crystal violet staining based assay; format: functional, cell-based
[19] = molecular target: Serine/threonine-protein kinase Chk1 (Homo sapiens, UniProt O14757); assay: Binding affinity to human CHEK1 (M1 to G289 residues) expressed in bacterial expression system by KINOMEscan assay
Sequence of Serine/threonine-protein kinase Chk1 (O14757 whole entry, the tested form may be a part): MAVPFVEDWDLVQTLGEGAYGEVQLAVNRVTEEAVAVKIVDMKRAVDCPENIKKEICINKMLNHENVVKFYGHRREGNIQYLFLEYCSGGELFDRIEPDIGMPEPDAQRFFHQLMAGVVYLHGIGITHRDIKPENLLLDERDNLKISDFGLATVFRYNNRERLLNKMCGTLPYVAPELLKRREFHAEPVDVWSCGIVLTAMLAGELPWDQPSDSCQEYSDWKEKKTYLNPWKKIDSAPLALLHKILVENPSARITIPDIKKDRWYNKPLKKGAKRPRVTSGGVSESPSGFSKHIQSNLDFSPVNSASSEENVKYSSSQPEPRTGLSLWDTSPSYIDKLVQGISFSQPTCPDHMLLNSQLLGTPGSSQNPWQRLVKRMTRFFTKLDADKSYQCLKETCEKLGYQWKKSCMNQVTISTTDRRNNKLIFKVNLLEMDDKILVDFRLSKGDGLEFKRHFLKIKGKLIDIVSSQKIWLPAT

SW-620 [20] = assay: Increase in PTEN expression in human SW620 cells after 48 hrs by Western blot analysis; format: functional, cell-based
In short: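 HT29 or SW620 cells were treated at 0, 25, 50 and 75 μM for 48 h and lysed in RIPA with protease and phosphatase inhibitors. Protein was quantified by BCA. 50 μg lysate was run on 8–15% SDS-PAGE and transferred to PVDF. Blocking was 5% BSA/TBST for 2 h; primary antibodies were applied overnight at 4 °C, then HRP secondary 1 h at room temperature.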

HT-29 [21] = assay: Growth inhibition of human HT-29 cells by MTT assay; format: functional
In short: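 MTT viability assay: 3×10³ cells/well were pre-incubated for 24 h, then exposed to 0, 12.5, 25, 50, 100 or 200 μM for 12, 24, 48 or 72 h. MTT was added at 0.5 mg/mL final for 4 h, formazan dissolved in DMSO, and absorbance read at 570 nm. GI₅₀ was taken from growth-inhibition curves; mean ± SD of three independent experiments, each in sextuplicate.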

[22] = molecular target: Serine/threonine-protein kinase pim-3 (Homo sapiens, UniProt Q86V86); assay: Binding affinity to human PIM3 (G16 to A317 residues) expressed in bacterial expression system by KINOMEscan assay
[23] = molecular target: Serine/threonine-protein kinase pim-2 (Homo sapiens, UniProt Q9P1W9); assay: Binding affinity to human PIM2 (M1 to E291 residues) expressed in bacterial expression system by KINOMEscan assay
HT-29 [24] = assay: Induction of apoptosis in human HT-29 cells assessed as early apoptotic cells at 25 uM after 48 hrs by Annexin-V-FITC/propidium iodide staining based flow cytometry (reference value: 1%); format: functional
[25] = molecular target: Mast/stem cell growth factor receptor Kit (Homo sapiens, UniProt P10721, D816V); assay: Binding affinity to human KIT (I571 to D952 residues) D816V mutant expressed in bacterial expression system by KINOMEscan assay
[26] = molecular target: RAF proto-oncogene serine/threonine-protein kinase (Homo sapiens, UniProt P04049); assay: Binding affinity to human RAF1 (I330 to T640 residues) expressed in bacterial expression system by KINOMEscan assay

CC(C)CN(C(=O)c1cccnc1)c1c2ccccc2c(=O)n2c1[nH]c1ccccc12
96%: Activity [15]
≥ 5 µM: Kd [3] | Kd [4] | Kd [7] | Kd [9] | Kd [11] | Kd (Insulin receptor) | Kd [13] | Kd [14] | Kd [16] | Kd [19] | Kd [22] | Kd [23] | Kd [25] | Kd [26]
active: inhibition (HT-29 [2]) | Activity (HT-29 [8]) Dose-dependent effect | inhibition (Homo sapiens) | inhibition (SW-620 [18]) | Activity (SW-620 [20]) Dose-dependent effect
87%: Activity [17]
0.9%: Activity (HT-29 [24])
46.19%: Activity (SW-620 [10])
100%: Activity [5] | Activity [6] | Activity [12]
84%: Activity [1]
24.1 µM: GI50 (HT-29 [21])
